Assay results of several laboratories.
Lines come from different studies, so protocols differ.
PTGS1: Prostaglandin G/H synthase 1 (PTGS1, Ovis aries, UniProt P05979)
rep papain-like protease: Replicase polyprotein 1ab, papain-like protease (rep, Porcine epidemic diarrhea virus, UniProt P0C6Y4)
IPMK: Inositol polyphosphate multikinase (IPMK, Homo sapiens, UniProt Q8NFU5)
ALDH3A1: Aldehyde dehydrogenase, dimeric NADP-preferring (ALDH3A1, Homo sapiens, UniProt P30838)
MAP2K2: Dual specificity mitogen-activated protein kinase kinase 2 (MAP2K2, Homo sapiens, UniProt P36507)
rep main protease: Replicase polyprotein 1ab, main protease (rep, Porcine epidemic diarrhea virus, UniProt P0C6Y4)

| SMILES | target | test | IC50 [µM] |
| --- | --- | --- | --- |
| COc1ccc(C=NNC(=O)c2cc(-c3ccccc3)n(-c3ccc(S(N)(=O)=O)cc3)n2)cc1OC | PTGS1 | enzyme activity, inhibitor | 9.78 |
| NC(N)=S | Urease (Canavalia ensiformis, UniProt P07374) | enzyme activity, inhibitor | 23.8 |
| O=C(NCc1cc(O)c(O)c(Br)c1)c1ccc(Cl)c(F)c1 | rep papain-like protease | enzyme activity, inhibitor, FRET | 7.22 |
| COCCNc1nc(NCc2cccc(C(=O)Nc3ccc(OC)cc3)c2)nc2[nH]cnc12 | IPMK | enzyme activity, inhibitor | 63 |
| CC(C)N(CCC(=O)c1ccc2ccccc2c1)Cc1ccccc1 | ALDH3A1 | enzyme activity, inhibitor, fluorescence | < 10 |
| NS(=O)(=O)c1ccc(-n2nc(-c3nnc(CCl)o3)cc2-c2ccccc2)cc1 | PTGS1 | enzyme activity, inhibitor | 6.72 |
| CC#CC(=O)N1CC[C@@H](n2c(=O)n(-c3ccc(Oc4ccccc4)cc3)c3c(N)ncnc32)C1 | MAP2K2 | enzyme activity, inhibitor | > 5 |
| COc1ccc(N2CCN(Cc3cn4c(-c5ccc(Br)cc5)nnc4s3)CC2)cc1 | Aifm2 (Mus musculus, UniProt Q8BUE4, A354T/L360F) | enzyme activity, inhibitor, absorbance | ~0.518 |
| C=CC(=O)N1CCC([C@@H]2CCNc3c(C(N)=O)c(-c4ccc(Oc5ccccc5)cc4)nn32)CC1 | MAP2K2 | enzyme activity, inhibitor | 0.133 |
| Nc1nc2c(s1)C(c1ccccc1Cl)CC(=O)N2 (stereo not shown) | ALDH3A1 | enzyme activity, inhibitor, fluorescence | < 10 |
| CC(=NNC(=O)c1cc(-c2ccccc2)n(-c2ccc(S(N)(=O)=O)cc2)n1)c1ccc(C)cc1 | PTGS1 | enzyme activity, inhibitor | 3.32 |
| COCCNc1nc(NCc2cccc(-c3ccc(OC)cc3)c2)nc2[nH]cnc12 | IPMK | enzyme activity, inhibitor | 38 |
| O=C(NCc1cc(O)c(O)c(Br)c1)c1cccc(C(F)(F)F)c1 | rep papain-like protease | enzyme activity, inhibitor, FRET | 1.95 |
| NC(=O)c1nnn(Cc2cc(Cl)c(C(=O)c3ccc(Cl)cc3)c(Cl)c2)c1N | D(1A) dopamine receptor (DRD1, Homo sapiens, UniProt P21728) | cAMP, antagonist | 7.98 |
| O=C1Nc2ccc(I)cc2/C1=C/c1cc(Br)c(O)c(Br)c1 | Mitogen-activated protein kinase kinase kinase 20 (MAP3K20, Homo sapiens, UniProt Q9NYL2) | enzyme activity, inhibitor | 1.13 |
| Cc1ccc(S(=O)(=O)NNc2ccc([N+](=O)[O-])cc2[N+](=O)[O-])cc1 | PTGS1 | enzyme activity, inhibitor | 194 |
| Cn1c(C(=O)NCc2cc(O)c(O)c(Br)c2)cc2ccccc21 | rep papain-like protease | enzyme activity, inhibitor, FRET | 8.08 |
| COCCNc1nc(NCc2cccc(C(=O)Oc3ccc(OC)cc3)c2)nc2[nH]cnc12 | IPMK | enzyme activity, inhibitor | 14 |
| O=C(NCc1cc(O)c(O)c(Br)c1)c1nccs1 | rep papain-like protease | enzyme activity, inhibitor, FRET | 4.1 |
| COc1cc(NC(=O)c2cnn(-c3ccc([N+](=O)[O-])cc3)c2C(F)(F)F)cc(OC)c1 | PTGS1 | enzyme activity, inhibitor | 1.74 |
| CCC(C(=O)NCc1cc(O)c(O)c(Br)c1)c1ccccc1 (stereo not shown) | rep main protease | enzyme activity, inhibitor, FRET | 7.53 |
| NS(=O)(=O)c1ccc(-n2nc(C(=O)NN=Cc3cccnc3)cc2-c2ccccc2)cc1 | PTGS1 | enzyme activity, inhibitor | 8.94 |
| CC(=O)Oc1cccc(C(=O)NCc2cc(O)c(O)c(Br)c2)c1C | rep main protease | enzyme activity, inhibitor, FRET | 7.35 |
| O=C(Nc1ccc(-c2ccccc2)cc1)c1cnn(-c2ccc([N+](=O)[O-])cc2)c1C(F)(F)F | PTGS1 | enzyme activity, inhibitor | 5.91 |
| O=C(NCc1cc(O)c(O)c(Br)c1)N1CCCC1 | rep main protease | enzyme activity, inhibitor, FRET | 2.88 |
| N=C(N)c1ccc2nc(-c3cc(CC(=O)N[C@@H](CC(=O)O)C(=O)O)cc(-c4cc(S(N)(=O)=O)ccc4O)c3O)[nH]c2c1 | Coagulation factor VII (F7, Homo sapiens, UniProt P08709) | enzyme activity, inhibitor | 0.035 |
| O=C(NCc1cc(O)c(O)c(Br)c1)c1ccccc1 | rep papain-like protease | enzyme activity, inhibitor, FRET | 12.7 |
| NS(=O)(=O)c1ccc(-n2nc(C(=O)NN3C(=O)c4ccccc4C3=O)cc2-c2ccccc2)cc1 | PTGS1 | enzyme activity, inhibitor | 6.72 |
